Source: PubChem BioAssay AID602158 (Broad Institute, 2011)
Inconclusive results are not listed. Activity calls are given as the source filed them.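 Rule for the calls: active = half-maximal potency at or below twice the top valid dose in every separate test run, with falling signal; inconclusive = runs disagree, or flat 30 to 70% inhibition, or poor fit; inactive = inactive in every run, including rising signal.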

Target: Serine/threonine-protein kinase 33 (Homo sapiens) (UniProt Q9BYT3)
Experiment: STK33 kinase inhibitors, potency, dose response, biochemical, ADP-Glo luminescence, dry powder, set 3 (AID 602158)
Conditions: purified STK33, MBP phosphorylation; for activity change, negative = inhibition: at 10 µM (top of the series)
How it was run: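 Assay system: purified STK33 kinase enzyme; Also added: MBP substrate, ATP at Km; Signal: ADP-Glo luminescence; Incubation: 15 min RT preincubation, 60 min reaction.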

Sequence of Serine/threonine-protein kinase 33 (Homo sapiens) (Q9BYT3 whole entry, looked up): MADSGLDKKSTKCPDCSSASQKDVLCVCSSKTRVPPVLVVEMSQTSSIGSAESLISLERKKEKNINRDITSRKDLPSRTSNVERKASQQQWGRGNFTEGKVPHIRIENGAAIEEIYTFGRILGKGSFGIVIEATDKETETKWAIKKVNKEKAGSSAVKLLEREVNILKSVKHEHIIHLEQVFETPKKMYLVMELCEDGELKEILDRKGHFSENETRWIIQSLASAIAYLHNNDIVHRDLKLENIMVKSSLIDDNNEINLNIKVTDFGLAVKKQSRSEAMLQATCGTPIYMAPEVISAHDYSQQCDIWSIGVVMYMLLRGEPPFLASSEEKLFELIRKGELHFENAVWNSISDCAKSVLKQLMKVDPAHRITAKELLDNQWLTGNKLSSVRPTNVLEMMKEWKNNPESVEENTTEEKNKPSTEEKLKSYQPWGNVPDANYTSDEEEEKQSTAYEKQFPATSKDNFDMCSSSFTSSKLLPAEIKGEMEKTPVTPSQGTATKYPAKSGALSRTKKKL

| SMILES | activity change, negative = inhibition | AC50 |
| --- | --- | --- |
| COc1ccccc1C(=O)Nc1ccccc1-c1nc2ccccc2[nH]c1=O | inactive | – |
| O=C(Nc1ccccc1-c1nc2ccccc2[nH]c1=O)C1CCCC1 | inactive | – |
| Cc1cccc(C(=O)Nc2ccccc2-c2nc3ccccc3[nH]c2=O)c1 | – | 1.55 µM |
| O=C(Nc1ccccc1-c1nc2cc3ccccc3cc2[nH]c1=O)c1cccs1 | inactive | – |
| COc1cccc(C(=O)Nc2ccccc2-c2nc3ccccc3[nH]c2=O)c1 | – | 2.24 µM |
| O=c1[nH]c2ccccc2nc1-c1ccccc1NS(=O)(=O)c1cccs1 | inactive | – |
| Cc1ccc(C(=O)Nc2ccccc2-c2nc3ccccc3[nH]c2=O)cc1 | – | 0.763 µM |
| O=C(Nc1ccccc1-c1nc2ccccc2[nH]c1=O)C1CC1 | inactive | – |
| O=C(Nc1ccccc1-c1nc2ccccc2[nH]c1=O)c1nccs1 | – | 0.522 µM |
| O=C(Nc1ccccc1-c1nc2ccccc2[nH]c1=O)c1ccc(Cl)cc1 | – | 0.297 µM |
| CC(C)C(=O)Nc1ccccc1-c1nc2ccccc2[nH]c1=O | inactive | – |
| O=C(Nc1ccccc1-c1nc2ccccc2[nH]c1=O)c1cc2ccccc2s1 | inactive | – |
| O=C(Nc1ccccc1-c1nc2ccccc2[nH]c1=O)c1ccc(Cl)s1 | – | 0.38 µM |

The next lines start with the values.

| activity change, negative = inhibition | AC50 | SMILES |
| --- | --- | --- |
| inactive | – | O=c1[nH]c2ccccc2nc1-c1ccccc1NCc1ccccc1 |
| inactive | – | O=c1[nH]c2ccccc2nc1-c1ccccc1NCc1ccc(F)cc1 |
| – | 0.165 µM | O=C(Nc1ccccc1-c1nc2ccccc2[nH]c1=O)c1ccccc1 |
| – | 7.25 µM | O=c1[nH]c2ccccc2nc1-c1ccccc1NS(=O)(=O)c1ccccc1 |
| inactive | – | O=c1[nH]c2ccccc2nc1-c1ccccc1NCC1CC1 |
| inactive | – | Cc1ccccc1C(=O)Nc1ccccc1-c1nc2ccccc2[nH]c1=O |
| inactive | – | O=C(Nc1ccccc1-c1nc2ccccc2[nH]c1=O)c1ccccc1Cl |
| inactive | – | O=c1[nH]c2ccccc2nc1-c1ccccc1NCc1cccnc1 |
| – | 4.86 µM | O=C(Nc1ccccc1-c1nc2ccccc2[nH]c1=O)c1ccccc1F |
| inactive | – | O=c1[nH]c2ccccc2nc1-c1ccccc1NS(=O)(=O)c1cccnc1 |
| – | 1.54 µM | O=c1[nH]c2ccccc2nc1-c1ccccc1NCc1ccccn1 |
